Rows were chosen to be rich in hits. Some 2.1% of all compounds tested hit in one or more screens of this group.
VIM-2 inh – inhibitors of Pseudomonas aeruginosa VIM-2 metallo-beta-lactamase | purified VIM-2, nitrocefin hydrolysis, epi-absorbance fluorescence | inhibition, % at 5.6 µM | 290,000 tested, 0.89% active;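 active = inhibition above the mean of all tested compounds plus 3 SD, cutoff set per screening run, cut at about 7.5% in these data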;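 note: red hydrolysis product quenches plate fluorescence so inhibitors raise well fluorescence; 0% = enzyme with DMSO and 100% = DMSO without enzyme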
PKA-R1A activ – activates the PKA-R1A holoenzyme complex; activation, % at 11.4 µM; PKA-R1A dissociation, Cy5-IP20 fluorescence polarization; scaled: DMSO 0%, 113 µM cGMP 100%; P00514+P68181; 340,000 tested, 0.083% active; AID 504707;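 active = percent activation above the mean of all tested compounds plus 3 SD, cut at about 19% in these data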;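 note: higher means more PKAc released from R1A so a rise in polarization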
MsrA inhibitor – inhibits bovine methionine sulfoxide reductase A; purified bovine MsrA, absorbance read-out; 360,000 tested, 0.75% active; inhibition, % at 15.5 µM;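 note: 0% = vehicle wells with enzyme and 100% = reference inhibitor wells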
bovine MsrA act – bovine methionine sulfoxide reductase A activation | purified bovine MsrA, absorbance read-out | activation, % at 10.6 µM | 360,000 tested, 0.3% active | AID 602163; in the data active = activation above about 7.5%;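 note: 0% = vehicle and 100% = reference activator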
PKA-R2B activ – activates the human PKA-R2B holoenzyme complex; P22694+P31323; PKA-R2B holoenzyme dissociation, Cy5-IP20 fluorescence polarization; R2B truncated from residue 108, S112A mutant; 0% DMSO only, 100% 113 µM cGMP; activation, % at 11.4 µM; 340,000 tested, 0.079% active;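 active = activation above a cutoff set at the mean over all compounds plus 3 SD, cut at about 18% in these data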;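 note: higher means more holoenzyme dissociation and a rise in polarization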
Target sequence (P31323 whole entry, looked up, other chains not shown, the tested form may be a part): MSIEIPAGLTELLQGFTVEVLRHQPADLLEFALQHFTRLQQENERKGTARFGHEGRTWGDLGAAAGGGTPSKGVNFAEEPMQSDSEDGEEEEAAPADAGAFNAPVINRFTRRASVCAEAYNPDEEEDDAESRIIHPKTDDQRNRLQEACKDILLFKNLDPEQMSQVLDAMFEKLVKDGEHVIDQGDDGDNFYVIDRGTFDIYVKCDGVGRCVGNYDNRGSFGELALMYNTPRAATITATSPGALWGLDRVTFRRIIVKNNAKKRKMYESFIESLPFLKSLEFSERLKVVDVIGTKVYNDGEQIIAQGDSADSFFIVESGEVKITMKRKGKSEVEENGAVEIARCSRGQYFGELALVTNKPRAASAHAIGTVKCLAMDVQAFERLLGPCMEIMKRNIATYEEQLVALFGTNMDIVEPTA
IMP-1 inh – blocks Pseudomonas aeruginosa IMP-1 metallo-beta-lactamase. AID 1556. 290,000 tested, 0.45% active. purified IMP-1, nitrocefin hydrolysis, epi-absorbance fluorescence. inhibition, % at 5.6 µM;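 active = inhibition above the mean plus 3 SD of all compounds in the same screening run, cut at about 4.5% in these data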;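 note: 0% = IMP-1 with DMSO and 100% = DMSO wells lacking enzyme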
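System: Purified recombinant IMP-1 metallo-beta-lactamase enzyme | Measured by: Fluorescence quenching readout, ex 480/em 530 nm | Replication: Singlicate | Incubation: 15 min preincubation plus 25 min reaction at 25 °C | Evaluation: Percent inhibition from optical density relative to buffer-blank wells | Benchmarks: DMSO with and without IMP-1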
MsrA conf – confirmation of bovine MsrA inhibitors; purified bovine MsrA, absorbance read-out; inhibition, % at 15.5 µM; shares compounds with MsrA inhibitor; AID 651822; 2,300 tested, 41% active;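 note: coupled to thioredoxin reductase with NADPH and selenocystamine and DMSO as substrate; 0% = vehicle only and 100% = full effect of reference inhibitor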
* hit, by the source's call; / = not tested or not shown. Cut-off read from the data, not from the text of the source, unless noted: active = inhibition above about 4.5%; inactive = the rest.

SMILES	VIM-2 inh	PKA-R1A activ	MsrA inhibitor	bovine MsrA act	PKA-R2B activ	IMP-1 inh	MsrA conf
CN=C1N(C)C[C@@H]2[C@@H]3C(=O)N(Cc4ccccc4)C(=O)[C@@H]3[C@](Cc3ccccc3)(C(=O)OC)N12	/	-5	1	-9	-2	/	/
CCOC(=O)c1cc(C(C)=O)c(=O)n(C)c1N	0	-2	5.9*	-5	3	-2	4.8*
NC(=S)N/N=C/c1ccc(-c2ccccc2)o1	-3	8	6.7*	-5	-4	-2	4
NC(=O)c1ccc2nc(NC(=O)c3ccc(N)cc3)sc2c1	3	/	6.3*	-4	/	-1	4
CCN(CC)CCN1C(=O)C(=O)/C(=C(/O)c2ccc(C)cc2)C1c1cccnc1 (stereo unspecified)	0	5	5.9*	-3	-10	0	0
Cc1ccc(/C=N/NC(=O)c2nnn(-c3nonc3N)c2C(C)C)o1	-2	-3	4.8*	-3	0	-2	4.8*
O=[N+]([O-])c1ccccc1-c1ccc(/C=N/n2cnnc2)o1	3	-11	3	-2	-6	-3	/
CCOC(=O)C1=C(C)NC2=C(C(=O)CCC2)C1c1cn(Cc2ccc(Cl)cc2Cl)nc1-c1ccccc1 (stereo unspecified)	-2	-4	4.7*	1	3	-3	3
CCc1nc2sc3c(c2c(=S)[nH]1)CC(C)(C)OC3	2	-11	2	-5	0	-2	/
O=C(CSC1=NCCS1)N1CCCCCC1	-3	-4	1	4	6	-3	/
O=C(O)c1ccc(NC2=C/C(=N/S(=O)(=O)c3cccs3)c3ccccc3C2=O)cc1	/	1	62*	-2	-5	/	66*
O=C(Nc1ccc2nc(-c3ccc(Br)o3)[nH]c2c1)c1ccco1	-3	-7	6.5*	-9	-3	-2	6.6*
CCn1c(C)nc2cc(C(=O)N/N=C/c3ccc(N4CCOCC4)cc3)ccc21	-3	8	5.5*	-6	-5	-2	6.0*
COC(=O)[C@@H](Cc1ccccc1)NC(=O)Cn1cc(C)c(=O)[nH]c1=O	/	-2	-1	-4	0	/	/
COc1ccc(CN(Cc2ccc(OC)cc2)S(=O)(=O)c2ccc(-n3cnnn3)c(C)c2)cc1	-2	2	0	1	0	-1	/
CC1(C)OC(C)(C)C(=N/O)/C1=N\N	/	/	1	/	/	/	/
O=C(CSc1nc2ccccc2c(=O)n1-c1ccccc1)N/N=C/C=C/c1ccccc1[N+](=O)[O-]	-3	-8	0	-4	-5	-3	/
C[C@@H]1CCCCO[C@H](CN(C)Cc2ccc3c(c2)OCO3)[C@@H](C)CN([C@H](C)CO)C(=O)c2cc(NC(=O)c3ccccc3)ccc2O1	/	5	1	-3	9	/	/
CN1CCc2c(sc3nc(SCC(=O)NCc4ccco4)n(-c4ccccc4)c(=O)c23)C1	1	3	6.4*	-3	9	-2	1
Oc1ccc(Br)cc1-c1n[nH]c(=S)n1Cc1ccccc1	-3	-8	2	-5	5	-3	/
CN1C2C=CC(=O)C1C1C(=O)N(c3ccccc3)C(=O)C12 (stereo unspecified)	/	/	-1	-5	/	/	/
COc1cc2cccc(OC)c(=O)c2c(O)c1OC	1	-3	2	-4	0	-2	/
COc1ccc(OC)c2c1sc(=NC(=O)c1ccco1)n2C	-1	2	3	-2	-7	1	/
CCc1cccc(C)c1Nc1nc2ccccc2n2cnnc12	0	-1	5.4*	-3	-2	-3	4
C/C(=N\Nc1ccc([N+](=O)[O-])cc1[N+](=O)[O-])c1cccnc1	4	-3	13*	-1	3	-2	16*
SMILES	VIM-2 inh	PKA-R1A activ	MsrA inhibitor	bovine MsrA act	PKA-R2B activ	IMP-1 inh	MsrA conf
N#C/C(=C\c1ccco1)C(=O)Nn1cnnc1	-1	2	7.5*	-11	-17	-2	5.7*
CCN(CC)CCCNC(=O)c1ccc(Cl)c(S(=O)(=O)Nc2ccccc2OC)c1	1	1	0	-7	-6	-5	/
COc1cc(/C=N/NC(=O)c2cc(-c3ccccc3)nc3ccccc23)ccc1O	-3	-1	5.0*	-3	18	-5	4
Cc1nc(C)c(C(=O)N/N=C/c2cn(C)c3ccccc23)s1	-5	13	5.1*	-2	8	-8	3
Cc1[nH]nc(Nc2ccc(Br)cc2)c1[N+](=O)[O-]	-1	5	5.4*	-3	-1	-1	3
COc1ccc(NC(=O)/C=C/c2ccc(OC)c(OC)c2)cn1	-6	4	6.8*	-6	-14	-3	5
CN1C(=O)c2cccc(NCCCN3C(=O)c4ccccc4C3=O)c2C1=O	-3	-17	0	0	-11	0	/
CCOc1ccc(-c2nnc(-c3cccs3)o2)cc1	-2	-7	0	-1	2	-1	/
C#CCN1CC(COc2ccccc2)Oc2cccc(Oc3ccc(SC)c(C)c3)c2S1(=O)=O (stereo unspecified)	/	/	1	/	/	/	/
COc1cc(/C=N/n2c(C)nc3ccccc3c2=O)ccc1O	3	1	5.4*	-3	-5	-1	3
O=C(NCCc1ccccc1O)c1cc2c(cc1[N+](=O)[O-])OCO2	/	2	2	-6	-3	/	/
CN(CCO)S(=O)(=O)c1ccc2c(c1)C(=NNC(N)=O)c1cc(S(=O)(=O)N(C)CCO)ccc1-2	3	-8	4.8*	-5	-14	-2	3
COc1ccccc1-c1cc(C(F)(F)F)nc(N2CCOCC2)n1	-2	-2	12*	-3	7	-3	13*
CCCC(C(=O)Nc1nccs1)c1ccccc1 (stereo unspecified)	-2	-11	21*	-3	-5	-1	0
O=c1cc(-c2ccc(O)cc2)oc2ccc(O)cc12	-1	5	5.5*	-2	-11	-2	2
COc1ccc(CC(=O)N2CCN(c3ccc(C4=NNC(=O)CC4C)cc3)CC2)cc1 (stereo unspecified)	-1	-7	4.8*	-3	-1	-1	2
O=C1OC(c2ccccc2)=C/C1=C/N1CCOCC1	-1	1	1	-5	6	1	/
COc1ccc(NS(=O)(=O)c2cc(-c3cnc(C4CC4)o3)ccc2C)cc1	-1	7	11*	-3	-9	-2	7.2*
